Converted amounts (≈) assume the structure as drawn.
Tests used:
[1] = system: Staphylococcus epidermidis; experiment: Antibacterial activity against methicillin-susceptible Staphylococcus epidermidis ATCC 12228 assessed as reduction in microbial growth; type: functional
[2] = system: Staphylococcus epidermidis; experiment: Antibacterial activity against methicillin-resistant Staphylococcus epidermidis 16-5 assessed as reduction in microbial growth; type: functional
Staphylococcus aureus [3] = experiment: Antibacterial activity against methicillin-susceptible Staphylococcus aureus ATCC 29213 assessed as reduction in microbial growth; type: functional
Staphylococcus aureus [4] = experiment: Antibacterial activity against methicillin-resisitant Staphylococcus aureus 16-30 assessed as reduction in microbial growth; type: functional
Escherichia coli [5] = experiment: Antibacterial activity against NDM-1 producing Escherichia coli […] assessed as reduction in microbial growth; type: functional
Klebsiella pneumoniae [6] = experiment: Antibacterial activity against NDM-1 producing Klebsiella pneumoniae ATCC BAA-2146 assessed as reduction in microbial growth; type: functional
Enterococcus faecalis = experiment: Antibacterial activity against vancomycin-susceptible Enterococcus faecalis ATCC 29212 assessed as reduction in microbial growth; type: functional
Acinetobacter baumannii = experiment: Antibacterial activity against Acinetobacter baumannii ATCC 19606 assessed as reduction in microbial growth; type: functional; details: ATCC 19606 = CIP 70.34 = JCM 6841
Enterobacter cloacae = experiment: Antibacterial activity against Enterobacter cloacae ATCC 43560 assessed as reduction in microbial growth; type: functional
Klebsiella aerogenes = experiment: Antibacterial activity against Enterobacter aerogenes ATCC 13048 assessed as reduction in microbial growth; type: functional
Shigella = experiment: Antibacterial activity against Shigella ATCC 12022 assessed as reduction in microbial growth; type: functional
Enterococcus faecium = experiment: Antibacterial activity against vancomycin-resistant Enterococcus faecium ATCC 700221 assessed as reduction in microbial growth
Streptococcus pneumoniae [7] = experiment: Antibacterial activity against Erythromycin-susceptible Streptococcus pneumoniae ATCC 49619 assessed as reduction in microbial growth; type: functional
Streptococcus pneumoniae [8] = experiment: Bactericidal activity against Erythromycin-susceptible Streptococcus pneumoniae ATCC 49619; type: functional
How it was run: (§1)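 Bacteria were exposed to 1- to 8-fold MIC of the sample, then transferred to fresh medium without antibacterial. After further incubation, colonies were counted. MBC was taken as the lowest concentration giving a >3 log10 reduction in colony number.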

Streptococcus pneumoniae [9] = experiment: Ratio of MBC to MIC against Erythromycin-susceptible Streptococcus pneumoniae ATCC 49619; type: functional
Streptococcus pneumoniae [10] = experiment: Antibacterial activity against penicillin-susceptible Streptococcus pneumoniae PU09 harboring mef gene assessed as reduction in microbial growth; type: functional
Streptococcus pneumoniae [11] = experiment: Bactericidal activity against penicillin-susceptible Streptococcus pneumoniae PU09 harboring mef gene; type: functional
How it was run: (§2)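 Bacteria were exposed to 1- to 8-fold their MIC of test sample, then transferred to fresh culture medium without antibacterial compound and incubated for the required time. Colonies were then counted. MBC is the lowest concentration giving a reduction in colony number of >3 Log₁₀.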

Streptococcus pneumoniae [12] = experiment: Ratio of MBC to MIC against penicillin-susceptible Streptococcus pneumoniae PU09; type: functional
Streptococcus pneumoniae [13] = experiment: Antibacterial activity against MLSB-resistant Streptococcus pneumoniae 07P390 harboring ermB gene assessed as reduction in microbial growth; type: functional
Streptococcus pneumoniae [14] = experiment: Bactericidal activity against MLSB-resistant Streptococcus pneumoniae 07P390 harboring ermB gene assessed as reduction in microbial growth; type: functional; how it was run: as §2
Staphylococcus aureus [15] = experiment: Antibacterial activity against MLSB/methicillin/ciprofloxacin-resistant Staphylococcus aureus PU32 harboring ermA gene assessed as reduction in microbial growth; type: functional
Staphylococcus aureus [16] = experiment: Bactericidal activity against MLSB/methicillin/ciprofloxacin-resistant Staphylococcus aureus PU32 harboring ermA gene; type: functional; how it was run: as §2
Staphylococcus aureus [17] = experiment: Ratio of MBC to MIC against MLSB/methicillin/ciprofloxacin-resistant Staphylococcus aureus PU32 harboring ermA gene; type: functional
Staphylococcus aureus [18] = experiment: Antibacterial activity against MLSB/methicillin-resistant Staphylococcus aureus 15B196 assessed as reduction in microbial growth; type: functional
Staphylococcus aureus [19] = experiment: Bactericidal activity against MLSB/methicillin-resistant Staphylococcus aureus 15B196; type: functional; how it was run: as §2
Haemophilus influenzae [20] = experiment: Antibacterial activity against azithromycin-susceptible Haemophilus influenzae ATCC 49247 assessed as reduction in microbial growth; type: functional
Haemophilus influenzae [21] = experiment: Bactericidal activity against azithromycin-susceptible Haemophilus influenzae ATCC 49247; type: functional; how it was run: as §1
Haemophilus influenzae [22] = experiment: Ratio of MBC to MIC against azithromycin-susceptible Haemophilus influenzae ATCC 49247; type: functional
Staphylococcus aureus [23] = experiment: Antibacterial activity against MLSB/methicillin/ciprofloxacin-resistant Staphylococcus aureus PU32 harboring ermA gene assessed as reduction in microbial growth relative to ciprofloxacin; type: functional
Staphylococcus aureus [24] = experiment: Antibacterial activity against MLSB/methicillin-resistant Staphylococcus aureus 15B196 assessed as reduction in microbial growth relative to ciprofloxacin; type: functional
Haemophilus influenzae [25] = experiment: Antibacterial activity against azithromycin-susceptible Haemophilus influenzae ATCC 49247 assessed as reduction in microbial growth relative to ciprofloxacin; type: functional
Escherichia coli [26] = experiment: Antibacterial activity against Escherichia coli BW25113 depletion of toIC efflux gene assessed as reduction in microbial growth; type: functional
Escherichia coli [27] = experiment: Antibacterial activity against Escherichia coli JW5503-1 depletion of toIC efflux gene assessed as reduction in microbial growth; type: functional
Escherichia coli [28] = experiment: Antibacterial activity against Escherichia coli JW5503-KanS depletion of toIC efflux gene assessed as reduction in microbial growth; type: functional
Streptococcus pneumoniae [29] = experiment: Ratio of MBC to MIC against MLSB-resistant Streptococcus pneumoniae 07P390 harboring ermB; type: functional
Escherichia coli [30] = experiment: Antibacterial activity against ESBL negative Escherichia coli 16-7 assessed as reduction in microbial growth; type: functional
Escherichia coli [31] = experiment: Antibacterial activity against ESBL positive Escherichia coli 16-1 assessed as reduction in microbial growth; type: functional
Klebsiella pneumoniae [32] = experiment: Antibacterial activity against ESBL producing Klebsiella pneumoniae 16-14 assessed as reduction in microbial growth; type: functional
Pseudomonas aeruginosa = experiment: Antibacterial activity against Pseudomonas aeruginosa ATCC 27853 assessed as reduction in microbial growth; type: functional

Row | Structure (SMILES) | MIC [1] [µg/mL] | MIC [2] [µg/mL] | MIC (Staphylococcus aureus [3]) [µg/mL] | MIC (Staphylococcus aureus [4]) [µg/mL] | MIC (Escherichia coli [5]) [µg/mL] | MIC (Klebsiella pneumoniae [6]) [µg/mL] | MIC (Enterococcus faecalis) [µg/mL] | MIC (Acinetobacter baumannii) [µg/mL] | MIC (Enterobacter cloacae) [µg/mL] | MIC (Klebsiella aerogenes) [µg/mL] | MIC (Shigella) [µg/mL] | MIC (Enterococcus faecium) [µg/mL] | MIC (Streptococcus pneumoniae [7]) [µg/mL] | MBC (Streptococcus pneumoniae [8]) [µg/mL] | Ratio (Streptococcus pneumoniae [9]) | MIC (Streptococcus pneumoniae [10]) [µg/mL] | MBC (Streptococcus pneumoniae [11]) [µg/mL] | Ratio (Streptococcus pneumoniae [12]) | MIC (Streptococcus pneumoniae [13]) [µg/mL] | MBC (Streptococcus pneumoniae [14]) [µg/mL] | also measured
1 | C[C@H]1COc2c(N3CCN(C)CC3)c(F)cc3c(=O)c(C(=O)O)cn1c23.C[C@H]1COc2c(N3CCN(C)CC3)c(F)cc3c(=O)c(C(=O)O)cn1c23.O [LEVOFLOXACIN] | 0.12 | 8 | 0.12 | 32 | 16 | > 128 | 0.5 | 0.25 | < 0.03 | 0.06 | < 0.03 | 32 | – | – | – | – | – | – | – | – | –
2 | CC[C@H]1OC(=O)[C@H](C)[C@@H](O[C@H]2C[C@@](C)(OC)[C@@H](O)[C@H](C)O2)[C@H](C)[C@@H](O[C@@H]2O[C@H](C)C[C@H](N(C)C)[C@H]2O)[C@](C)(O)C[C@@H](C)CN(C)[C@H](C)[C@@H](O)[C@]1(C)O [AZITHROMYCIN] | – | – | – | – | – | – | – | – | – | – | – | – | 0.062 | 0.25 (≈ 0.334 µM) | 4 | 8 | 16 (≈ 21.4 µM) | 2 | 256 | > 257 | MIC (Staphylococcus aureus [15]): 32 µg/mL; MBC (Staphylococcus aureus [16]): 32 µg/mL (≈ 42.7 µM); Ratio (Staphylococcus aureus [17]): 1; MIC (Staphylococcus aureus [18]): > 256 µg/mL; MBC (Staphylococcus aureus [19]): > 256 µg/mL; MIC (Haemophilus influenzae [20]): 2 µg/mL; MBC (Haemophilus influenzae [21]): 8 µg/mL (≈ 10.7 µM); Ratio (Haemophilus influenzae [22]): 4; fold change (FC) (Staphylococcus aureus [23]): 0.22; fold change (FC) (Staphylococcus aureus [24]): >226; fold change (FC) (Haemophilus influenzae [25]): 22; MIC (Escherichia coli [26]): > 16 µg/mL; MIC (Escherichia coli [27]): 4 µg/mL; MIC (Escherichia coli [28]): 2 µg/mL
3 | CC[C@H]1OC(=O)[C@H](C)[C@@H](OC(=O)Cc2ccccn2)[C@H](C)[C@@H](O[C@@H]2O[C@H](C)C[C@H](N(C)C)[C@H]2O)[C@](C)(OC(=O)CCNCCC#Cc2cnc3ccccc3c2)C[C@@H](C)CN(C)[C@H](C)[C@@H](O)[C@]1(C)O | 0.25 | > 64 | 1 | > 64 | 8 | 32 | 1 | > 64 | 32 | 32 | 8 | > 64 | 0.062 | 0.125 (≈ 0.13 µM) | 2 | 1 | 1 (≈ 1.04 µM) | 1 | 0.5 | > 4 | Ratio (Streptococcus pneumoniae [29]): >8; MIC (Staphylococcus aureus [15]): 1 µg/mL; MBC (Staphylococcus aureus [16]): > 8 µg/mL; Ratio (Staphylococcus aureus [17]): >8; MIC (Staphylococcus aureus [18]): 128 µg/mL; MBC (Staphylococcus aureus [19]): > 256 µg/mL; MIC (Haemophilus influenzae [20]): 2 µg/mL; MBC (Haemophilus influenzae [21]): 4 µg/mL (≈ 4.17 µM); Ratio (Haemophilus influenzae [22]): 2; MIC (Escherichia coli [30]): 8 µg/mL; MIC (Escherichia coli [31]): 8 µg/mL; MIC (Klebsiella pneumoniae [32]): 16 µg/mL; MIC (Pseudomonas aeruginosa): > 64 µg/mL; fold change (FC) (Staphylococcus aureus [23]): 0.0054; fold change (FC) (Staphylococcus aureus [24]): 88; fold change (FC) (Haemophilus influenzae [25]): 172
4 | CC[C@H]1OC(=O)[C@H](C)[C@@H](OC(=O)Cc2ccccn2)[C@H](C)[C@@H](O[C@@H]2O[C@H](C)C[C@H](N(C)C)[C@H]2O)[C@](C)(OC(=O)CCNCCCNc2cc3c(=O)c(C(=O)O)cn(C4CC4)c3cc2Cl)C[C@@H](C)CN(C)[C@H](C)[C@@H](O)[C@]1(C)O | 4 | > 64 | 8 | > 64 | 64 | > 64 | 8 | > 64 | 64 | 64 | 16 | > 64 | 0.125 | 0.125 (≈ 0.114 µM) | 1 | 1 | 1 (≈ 0.909 µM) | 1 | 1 | > 8 | Ratio (Streptococcus pneumoniae [29]): >8; MIC (Staphylococcus aureus [15]): 8 µg/mL; MBC (Staphylococcus aureus [16]): > 64 µg/mL; Ratio (Staphylococcus aureus [17]): >8; MIC (Staphylococcus aureus [18]): > 256 µg/mL; MIC (Haemophilus influenzae [20]): 16 µg/mL; MBC (Haemophilus influenzae [21]): 64 µg/mL (≈ 58.2 µM); Ratio (Haemophilus influenzae [22]): 4; MIC (Escherichia coli [30]): 64 µg/mL; MIC (Escherichia coli [31]): 32 µg/mL; MIC (Klebsiella pneumoniae [32]): 64 µg/mL; MIC (Pseudomonas aeruginosa): > 64 µg/mL

— ChEMBL document CHEMBL4680236, “Design, synthesis and structure-activity relationships of novel 15-membered macrolides: Quinolone/quinoline-containing sidechains tethered to the C-6 position of azithromycin acylides” (Eur J Med Chem, 2020)
